Assay outcomes: PubChem, several laboratories
PP1 inh – blocks human PP1-alpha phosphatase, a PP5 counter-screen | purified PP1alpha, OMFP fluorescence | inhibition, % at 6.7 µM | 0.9% of 320,000 active | AID 2235;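 active = inhibition above the mean inhibition of all tested compounds plus 3 SD, computed separately for each screening campaign, cut at about 15% in these data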
Target sequence (P62136 whole entry, looked up): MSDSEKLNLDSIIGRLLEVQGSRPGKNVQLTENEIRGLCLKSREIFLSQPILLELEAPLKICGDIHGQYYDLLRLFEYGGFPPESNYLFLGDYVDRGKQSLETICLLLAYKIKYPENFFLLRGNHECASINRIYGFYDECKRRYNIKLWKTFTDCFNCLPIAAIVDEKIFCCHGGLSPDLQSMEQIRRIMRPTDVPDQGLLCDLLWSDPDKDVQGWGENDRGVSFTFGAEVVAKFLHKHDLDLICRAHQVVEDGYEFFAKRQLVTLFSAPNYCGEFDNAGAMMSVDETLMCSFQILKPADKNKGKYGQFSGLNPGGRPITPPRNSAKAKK
CTSL1 counter – blocks F. hepatica cathepsin L1 in PFM18AAP counter-screen | inhibition, % at 5.96 µM | 0.49% of 300,000 active | recombinant F. hepatica cathepsin L1, Z-Leu-Arg-MCA fluorescence;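 active = inhibition above the mean of all tested compounds plus 3 SD, set per screening campaign, cut at about 17% in these data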;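 also: 0% = plate median of test compound wells and 100% = 1 µM Z-Phe-Ala-diazomethylketone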
Myeloid diff 2 – myeloid differentiation induction; ER-HoxA9 myeloid progenitors, lysozyme-GFP differentiation, flow cytometry; AID 624256; calls only at 10 µM; 1% of 360,000 active;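 active = normalized GFP-positive differentiation at or above the plate's own cutoff, the solvent-only control mean plus 3 SD; inconclusive = no clear call, values can overlap the other calls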;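 also: cells exposed to compound for four days before flow analysis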
core dimer inh – HCV core protein dimerization inhibition | TR-FRET GST/Flag-core106 dimerization, 1536-well | inhibition, % at 5 µM | 0.33% of 300,000 active;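 active = inhibition above the mean of all tested compounds plus 3 SD, set per screening campaign, cut at about 45% in these data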
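System: GST/Flag-tagged HCV core106 proteins. Incubation: compound-protein-antibody incubation 4 h at 22.5 °C. Technique: HTRF with 340 nm excitation, 617/671 nm emission. Medium: KF-containing HEPES buffer, pH 7.45, DTT, CHAPS, BSA. Read-out: inhibition (%) from 671 over 617 nm ratio. Also added: Eu(K)-anti-GST 90 ng/mL plus XL665-anti-Flag 1 µg/mL.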
PP5 primary – blocks human protein phosphatase 5 activity. P53041. purified PP5c, OMFP substrate fluorescence. inhibition, % at 6.7 µM. 0.18% of 320,000 active. AID 1987;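 active = inhibition above the campaign's mean inhibition across all tested compounds plus 3 SD, cut at about 9.5% in these data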;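 also: 0% = DMSO only and 100% = 100 µM cantharidin control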
NadD block – blocks S. aureus nicotinate mononucleotide adenylyltransferase; purified NadD enzyme, colorimetric absorbance read-out; inhibition, % at 20 µM; 0.78% of 360,000 active; AID 602399; in the data active = inhibition above about 26%
Numbers without * were called inactive; i = inactive; ? = inconclusive; . = no result given; + = active, no number; ! = not active in a repeat. This is a sample that favours compounds with a hit; in the whole collection about 3.1% have one here.

SMILES | PP1 inh | CTSL1 counter | Myeloid diff 2 | core dimer inh | PP5 primary | NadD block
CC(C(=O)OCC(=O)Nc1ccccc1OC(F)F)N1C(=O)C2CC=CCC2C1=O (stereo not given) | . | . | i | . | . | 7
O=C(Nc1ccc(S(=O)(=O)N2CCCCC2)cc1)C1CCN(C(=O)c2ccco2)CC1 | -1 | -9 | + | 8 | 0 | -1
CC1=CCC(C(=O)O)C(C(=O)Nc2nc3ccc(S(C)(=O)=O)cc3s2)C1 (stereo not given) | 4 | 1 | + | 0 | 4 | 3
CC1(C)N=C(N)N=C(N)N1c1ccc(F)cc1F | 1 | 0 | + | -4 | 0 | -3
O=C(CCN1C(=O)NC2(CCCC2)C1=O)Nc1ccc(-c2nc3ccccc3s2)cc1 | 2 | . | + | . | 1 | -7
COc1cccc(NC(=O)COC(=O)c2c(C)nn(-c3ccccc3)c2C)c1 | -4 | . | i | . | 4 | -6
Oc1ccc(Br)cc1C=Nc1ccc2c3c(cccc13)CC2 | -1 | -1 | + | -21 | -2 | 8
COC(=O)c1ccccc1NC(=O)C/C(C)=N/NC(=O)Cc1ccc(Cl)cc1 | -2 | 4 | i | -3 | 0 | 0
C/C=C\C=C\C(=O)N1CC2(CC(c3cccc(NC(=O)COc4ccc(Cl)cc4)c3)=NO2)C[C@H]1C(N)=O (stereo not given in full) | -1 | 3 | i | 47* | 3 | 12
COc1ccccc1N1N=C(c2ccc([N+](=O)[O-])cc2)CC1c1ccccc1 (stereo not given) | -1 | 1 | + | 11 | 2 | 0
CCOC(=O)c1c(C)n(-c2ccc(C)cc2)c2ccc(OCC(O)CNCCCO)cc12 (stereo not given) | -1 | -1 | i | -8 | 0 | -5
CC(=NCc1cccc(Cl)c1)c1nc(-c2ccco2)oc1O | 0 | 4 | + | 0 | 3 | -5
CN(C)c1ccc(C(CNS(=O)(=O)c2ccc3ccccc3c2)c2c[nH]c3ccccc23)cc1 (stereo not given) | -5 | 0 | i | 25 | 3 | 22
N#Cc1c(-c2ccccc2)c(C#N)c2nc3ccccc3n2c1N | 6 | 6 | + | 12 | 1 | 6
COc1ccc(C(=O)NCc2nnc(SCC(=O)NC3CCCC3)o2)cc1 | 1 | 7 | i | -12 | 1 | -6
CCOC1=C2CN(S(=O)(=O)c3ccc(C)cc3)CC[C@@H]2N(S(=O)(=O)c2ccc(C)cc2)[C@H](c2ccccc2)C1 | . | . | i | . | . | 6
Cc1ccc(-c2nc3ccccc3[nH]2)cc1NC(=O)c1ccco1 | 0 | -4 | i | -6 | 0 | 0
COc1ccc(-n2c(C)cc(-c3csc(NC(=O)c4ccc(S(=O)(=O)N(C)C)cc4)n3)c2C)cc1 | 15 | 4 | i | 53* | 1 | 34*
CC(C)CCN(CCC(C)C)C/C(O)=C(\C#N)c1nc(-c2ccccc2)cs1 | 3 | 2 | i | 4 | 2 | 16
O=C(NCc1ccccc1Cl)C1CCCN(c2ncnc3c2nc2n3CCCCC2)C1 (stereo not given) | -1 | -2 | + | 7 | 0 | -1
O=C(C[C@H]1C/C=C\C[C@H](Cc2ccc(F)cc2)C(=O)O[C@@H](c2ccccc2)CNC1=O)NCCO | . | . | i | . | . | -2
O=[N+]([O-])c1ccc(COP(=O)(O)OCc2ccc([N+](=O)[O-])cc2)cc1 | -6 | -1 | +! | -12 | -3 | -7
CCOC(=O)c1ccccc1NC(=O)C1CSC2(C)CCC(=O)N12 (stereo not given) | -1 | 1 | i | 5 | 3 | -3
COCCCN1C(=O)C(CC(=O)NCc2cccc3ccccc23)CC(C(=O)N(C(C)C)C(C)C)=C1C (stereo not given) | . | . | i | . | . | -5
CC1CCN(C(=O)c2ccc(NS(=O)(=O)c3ccc4[nH]c(=O)[nH]c4c3)cc2)CC1 | -5 | 1 | i | -2 | 0 | -6
SMILES | PP1 inh | CTSL1 counter | Myeloid diff 2 | core dimer inh | PP5 primary | NadD block
Cc1ccc(NC(=O)c2cc(-c3cccs3)nc3ccccc23)nc1 | 4 | 0 | i | 8 | 2 | 3
COc1ccc(C(=O)Nc2ccccc2C(=O)NCCN2CCOCC2)cc1 | 1 | 23* | i | -4 | 3 | -6
CCCCC/C=C\C/C=C\C/C=C\C/C=C\CCCC(=O)O | -3 | 22* | . | 27 | 0 | .
Cc1ccc(-c2cc(C(=O)N3CCN(c4ccc(F)cc4)CC3)c3ccccc3n2)o1 | 0 | -1 | i | 49* | 2 | 27
O=C(CSc1nc2ccc(Nc3nc(N4CCOCC4)nc(N4CCOCC4)n3)cc2s1)Nc1ccccc1Cl | . | . | i | . | . | 28
CN1C(=O)/C(=C/C=C2/CCCN2C)N(C)C1=S | -3 | 8 | i | -52 | 2 | 10
CCCCN(C)C1=CC2=CC(=C(C#N)C#N)CCC2CC1 (stereo not given) | -72 | 1 | + | -15 | -57 | 4
CC1CC(C)CN(S(=O)(=O)c2ccc3c(c2)oc(=O)n3CC(=O)NCCCOC(C)C)C1 (stereo not given) | -1 | 0 | i | -2 | -3 | -5
Cn1c2ccccc2c2cc(C(=O)NNC(=O)CCl)sc21 | 0 | 94* | i | 3 | -3 | -15
Cc1cccn2c(=S)[nH]nc12 | . | . | i | . | . | 2
CCCOc1ccc(OC(=O)Cc2ccc(OC)c(S(=O)(=O)N3CCOCC3)c2)cc1 | -2 | -3 | + | -2 | -1 | -5
O=C(Nc1nc(-c2ccccc2)cs1)c1cccnc1 | -3 | 3 | i | -4 | 1 | -3
CCOC1=C2CN(S(=O)(=O)c3ccc(C)cc3)[C@H](c3cccc4ccccc34)C[C@H]2C(C#N)(C#N)C(C#N)(C#N)C1 | . | . | ? | . | . | 30*
Cc1cc(C)nc(/N=c2/ssnc2Cl)c1 | -1 | 22* | i | -34 | 1 | 9
C=CCCC(=O)N1C[C@H]2CON(C)[C@H]2C[C@H]1c1cccc(Br)c1 | . | . | i | . | . | 2
Cc1ccc(Cl)cc1NS(=O)(=O)c1ccccc1 | . | . | i | . | . | -3
O=C(NC(Cc1c[nH]c2ccccc12)C(=O)N1CCOCC1)c1cccs1 (stereo not given) | -1 | -7 | i | 0 | 2 | 0
COc1ccc(NC(=O)C2=CC(c3cccs3)=NS(=O)(=O)N2C)cc1 | -2 | 4 | + | 2 | 2 | -3
CCCCN(C)C(=O)Cn1cnc2sc(C)c(S(=O)(=O)N3CCN(c4ccccc4OC)CC3)c2c1=O | -4 | 0 | i | 9 | -2 | 4
CC(C)CCn1c(SCC(=O)Nc2ccccc2C(F)(F)F)nc2nccnc2c1=O | 0 | 4 | i | 8 | -2 | 5
CC(=O)c1ccc(NC(=O)c2cccc(N3C(=O)c4ccccc4C3=O)c2)cc1 | -2 | -4 | ? | 27 | 1 | -5
COc1ccccc1NC(=O)Cn1nnc(-c2ccccc2NC(=O)c2ccco2)n1 | -2 | -3 | i | 6 | 3 | -5
C[C@@H]1CN([C@H](C)CO)C(=O)CCCn2nncc2CO[C@@H]1CN(C)S(=O)(=O)c1ccccc1 | . | . | i | . | . | -2
Cc1ccc(S(=O)(=O)CNC(=O)c2ccccc2)cc1 | -3 | 36* | i | -1 | 3 | -3
